Experiments:
Plasmodium falciparum [1] = experiment: Antiplasmodial activity against Plasmodium falciparum 3D7; format: functional, organism-based
How it was run: (§1)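 In vitro asexual P. falciparum growth inhibition, reported as IC50. The strains were chloroquine-sensitive 3D7; Dd2, resistant to CQ, SDX, PYR, MQ and CYC; TM90C6B, resistant to CQ, PYR and ATO; and 3D7r_MMV848, resistant to MMV692848. A standard antimalarial served as control for each resistant strain. Values are mean ± standard deviation of two independent experiments run in triplicate.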

Plasmodium falciparum [2] = experiment: Antiplasmodial activity against drug-resistant Plasmodium falciparum Dd2; format: functional, organism-based; how it was run: as §1
Plasmodium falciparum [3] = experiment: Resistance index, ratio of IC50 for drug-resistant Plasmodium falciparum Dd2 to IC50 for Plasmodium falciparum 3D7; format: functional
How it was run: (§2)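 Resistance index computed as IC50 against the resistant strain divided by IC50 against 3D7. IC50 values are mean ± standard deviation of two independent experiments in triplicate. Resistant strains: Dd2 (CQ, SDX, PYR, MQ, CYC), TM90C6B (CQ, PYR, ATO) and 3D7r_MMV848 (MMV692848).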

Plasmodium falciparum [4] = experiment: Antiplasmodial activity against drug-resistant Plasmodium falciparum TM90C6B; format: functional, organism-based; how it was run: as §1
Plasmodium falciparum [5] = experiment: Resistance index, ratio of IC50 for drug-resistant Plasmodium falciparum TM90C6B to IC50 for Plasmodium falciparum 3D7; format: functional; how it was run: as §2
Plasmodium falciparum [6] = experiment: Antiplasmodial activity against drug-resistant Plasmodium falciparum 3D7r_MMV848; format: functional, organism-based; how it was run: as §1
Plasmodium falciparum [7] = experiment: Resistance index, ratio of IC50 for drug-resistant Plasmodium falciparum 3D7r_MMV848 to IC50 for Plasmodium falciparum 3D7; format: functional; how it was run: as §2
[8] = Cytotoxicity against human HepG2 cells; format: toxicity, cell-based
[9] = Selectivity index, ratio of IC50 for human HepG2 cells to IC50 for Plasmodium falciparum 3D7; format: toxicity; settings: HepG2 cells versus Plasmodium falciparum 3D7, read-out: Ratio IC50

Row | Structure (SMILES) | IC50 (Plasmodium falciparum [1]) [µM] | IC50 (Plasmodium falciparum [2]) [µM] | Ratio IC50 (Plasmodium falciparum [3]) | IC50 (Plasmodium falciparum [4]) [µM] | Ratio IC50 (Plasmodium falciparum [5]) | IC50 (Plasmodium falciparum [6]) [µM] | Ratio IC50 (Plasmodium falciparum [7]) | IC50 [8] [µM] | selectivity ratio [9]
1 | CC1=C(C)[C@H]2[C@H](Cc3ccc(O)cc3)NC(=O)[C@]23OC(=O)C/C=C(/C)C(=O)[C@@H](C)C/C=C/[C@H]3[C@@H]1O | 4.4 | 7 | 1.6 | 6 | 1.4 | 4 | 0.9 | > 100 | > 23
2 | CC(C)c1c(C(=O)Nc2ccccc2)c(-c2ccccc2)c(-c2ccc(F)cc2)n1CC[C@@H](O)C[C@@H](O)CC(=O)O [ATORVASTATIN] | – | – | – | > 1 | >1428 | – | – | – | –
3 | CCc1nc(N)nc(N)c1-c1ccc(Cl)cc1 [PYRIMETHAMINE] | – | > 10 | >166 | – | – | – | – | – | –

Reference: ChEMBL document CHEMBL5584332, “Structure and Biosynthesis of Perochalasins A-C, Open-Chain Merocytochalasans Produced by the Marine-Derived Fungus Peroneutypa sp. M16” (J Nat Prod, 2024)
